Assay results taken from publication PMC3501882 (Diabetes, 2012).
Residues, ends and D or L forms follow the SMILES beside them.

What was measured:
[1] = type: physicochemical; details: poorly soluble peptides were used as suspensions in assays
BDC-2.5 T-cell clone = test: IFN-γ response of T-cell clone to antigen; type: cell-based, NOD mouse; details: for IFN-γ response of BDC-2.5 to peptide (in words): increasing peptide concentrations, before and after TGase treatment, Fig. 1B, 1C
PD-12.4.4 T-cell clone = test: IFN-γ response of insulin-reactive T-cell clone to antigen; type: cell-based, NOD mouse; details: for IFN-γ response of PD-12.4.4 to peptide (in words): increasing peptide concentrations, Fig. 1A, 1D
[2] = test system: guinea pig transglutaminase; details: increasing putrescine 0.06–15.6 mmol/L in the reaction mixture; gel lanes 2–10
[3] = test system: CD4 T cells from BDC-2.5 TCR-Tg mice; test: T-cell proliferation assay; type: cell-based, mouse; details: for Proliferative response of BDC-2.5 TCR-Tg CD4 T cells (in words): Fig. 2A, WE14 at 200 μg/mL (120 μmol/L)
Summary of the method: (§1)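 Spleen cells from TCR-transgenic NOD mice (2–5 months old) labeled with 2.5 μmol/L CFSE. Cultured at 1 × 10^6/well with peptide antigen, medium, or anti-CD3ε 0.1 μg/mL for 4 days. Cells stained for CD4 and analysed by flow cytometry, gated on CD4/lymphocyte events. Read-out: percentage of divided cells, mean and SD per mouse over two independent experiments.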

[4] = test system: CD4 T cells from BDC-6.9 TCR-Tg mice; test: T-cell proliferation assay; type: cell-based, mouse; details: Fig. 2A; negative control T cells
Summary of the method: as §1

Row | Compound | Solubility in water (in words) [1] | IFN-γ response of BDC-2.5 to peptide (in words) (BDC-2.5 T-cell clone) | IFN-γ response of PD-12.4.4 to peptide (in words) (PD-12.4.4 T-cell clone) | Proliferative response of BDC-2.5 TCR-Tg CD4 T cells (in words) [3] | further results
1 | CSCC[C@H](NC(=O)[C@H](CCCNC(=N)N)NC(=O)[C@H](CO)NC(=O)[C@@H](N)Cc1c[nH]c2ccccc12)C(=O)N[C@@H](CC(=O)O)C(=O)N[C@@H](CCC(N)=O)C(=O)N[C@@H](CC(C)C)C(=O)N[C@@H](C)C(=O)N[C@@H](CCCCN)C(=O)N[C@@H](CCC(=O)O)C(=O)N[C@@H](CC(C)C)C(=O)N[C@H](C(=O)N[C@@H](C)C(=O)N[C@@H](CCC(=O)O)C(=O)O)[C@@H](C)O [WE14] (H-WSRMDQLAKELTAE-OH) | solubilized directly in sterile water |  |  |  | 
2 | FVKQHLCGSHLVEALYLVCGERGFFYTPMS [insulin B-chain] | only poorly soluble in water | remain inactive | responded |  | Effect of TGase treatment on PD-12.4.4 response (PD-12.4.4 T-cell clone; Fig. 1D): not increased significantly
3 | NCCCCN [putrescine] |  |  |  |  | Effect of putrescine on antigenicity of β-Mem positive control antigen (BDC-2.5 T-cell clone; data not shown): did not affect the antigenicity; Effect of inhibitor in TGase reaction on BDC-2.5 response to converted peptide (BDC-2.5 T-cell clone; increasing putrescine 0.06–15.6 mmol/L, Fig. 6A top, lanes 2–10): diminished T-cell responses; Effect of inhibitor on TGase-catalysed WE14 oligomerization [2]: decreasing peptide oligomerization
4 | EKAHRPIWARMDAKK |  |  |  | responded | 
5 | WSRMDELAKELTAE [WE14-Q6E] | solubilized directly in sterile water | no better than unmodified WE14 |  |  | 
6 | DTKVMKCVLEVISD [ChgA29–42] | only poorly soluble in water | not antigenic | not antigenic at higher or lower peptide concentrations | no proliferative response | Proliferative response of BDC-6.9 TCR-Tg CD4 T cells (in words) [4]: no proliferative response; Effect of TGase treatment on antigenicity of the peptide (BDC-2.5 T-cell clone; BDC-2.5 (for WE14 also BDC-10.1 and BDC-9.46), IFN-γ ELISA): did not lead to an increase of antigenicity; IFN-γ response of PD-12.4.4 to peptide at 66 μg/mL (PD-12.4.4 T-cell clone; 66 μg/mL (42 μmol/L), in the absence of TGase): very small PD-12.4.4 response
7 | KCNTATCATQRLANFLVRSS [KS20] |  | remain inactive | did not respond | no proliferative response | Proliferative response of BDC-6.9 TCR-Tg CD4 T cells (in words) [4]: no proliferative response; Effect of TGase treatment of the peptide on T-cell proliferation ([3]; any peptide concentration tested, data not shown): did not alter the T-cell proliferation responses
